The nature of series [1]: Permeability across human Caco2 cells. The class given is ADME, cell-based. The conditions noted are these: Caco-2, read-out: permeability. The method, boiled down:
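Permeability was measured with the compound alone and in the presence of the P-gp inhibitor elacridar, and expressed in 10^-7 cm/s.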
On the technique in general: Caco-2 monolayers are a common model of the intestinal barrier.

In series [2] the test system is Mus musculus. As to the kind of experiment: Ex vivo inhibition of 11beta-HSD1 in C57Bl/6J mouse subcutaneous fat at 10 mg/kg, os after 2 hrs. The conditions noted are these: sc. It is filed as functional. The method, boiled down:
(§1)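 Mice given a single oral dose as a suspension in Tween 80/0.6% methylcellulose (0.5/99.5, v/v) at 10 mL/kg. At 2 h or 16 h post-dose, animals were killed by cervical dislocation and 50 mg liver and 200 mg subcutaneous fat were taken for 11β-HSD1 activity. Reactions were stopped with HCl 1 N/methanol (1/1). 3H-cortisone and 3H-cortisol were quantified by HPLC with flow scintillation detection.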

In series [3] the test system is Mus musculus. As to the kind of experiment: Ex vivo inhibition of 11beta-HSD1 in C57Bl/6J mouse liver at 10 mg/kg, os after 2 hrs. It is filed as functional. In outline:
as §1

The target of a further series is Cytochrome P450 3A4 (Homo sapiens, UniProt P08684). As to the kind of experiment: Inhibition of CYP3A4 (unknown origin). The class given is ADME.
Sequence of Cytochrome P450 3A4 (P08684 whole entry): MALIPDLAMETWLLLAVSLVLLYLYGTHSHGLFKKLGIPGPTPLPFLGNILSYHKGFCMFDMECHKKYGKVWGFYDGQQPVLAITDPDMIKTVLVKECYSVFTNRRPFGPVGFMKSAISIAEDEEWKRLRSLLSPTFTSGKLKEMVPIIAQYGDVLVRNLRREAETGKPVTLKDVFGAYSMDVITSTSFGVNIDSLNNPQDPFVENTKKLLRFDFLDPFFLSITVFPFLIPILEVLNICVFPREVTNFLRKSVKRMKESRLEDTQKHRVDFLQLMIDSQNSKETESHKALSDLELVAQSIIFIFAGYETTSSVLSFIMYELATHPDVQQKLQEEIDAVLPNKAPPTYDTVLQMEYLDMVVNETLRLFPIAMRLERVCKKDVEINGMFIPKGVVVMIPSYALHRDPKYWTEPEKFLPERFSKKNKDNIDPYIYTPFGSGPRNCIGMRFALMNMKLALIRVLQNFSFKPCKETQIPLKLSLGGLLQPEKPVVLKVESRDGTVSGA
Series [4] relates to Liver microsomes. Briefly: Metabolic stability in rat liver microsomes. The class given is ADME, Microsome. On the technique in general: Microsomes from liver hold many membrane-bound enzymes, among them those of drug oxidation.
In series [5] the test system is Liver microsomes. As to the kind of experiment: Metabolic stability in human liver microsomes. It is filed as ADME, Microsome.
The test system of a further series is Liver. As to the kind of experiment: Metabolic stability in mouse liver microsomes. It is filed as ADME, Microsome.
For series [6], the target named is 11-beta-hydroxysteroid dehydrogenase 1 (Mus musculus, UniProt P50172). As to the kind of experiment: Inhibition of mouse recombinant 11beta-HSD1 by scintillation proximity assay. (In general: In a scintillation proximity assay essentially only radioactivity close to the scintillant gives light.)
Sequence of 11-beta-hydroxysteroid dehydrogenase 1 (Mus musculus, UniProt P50172) (P50172 whole entry): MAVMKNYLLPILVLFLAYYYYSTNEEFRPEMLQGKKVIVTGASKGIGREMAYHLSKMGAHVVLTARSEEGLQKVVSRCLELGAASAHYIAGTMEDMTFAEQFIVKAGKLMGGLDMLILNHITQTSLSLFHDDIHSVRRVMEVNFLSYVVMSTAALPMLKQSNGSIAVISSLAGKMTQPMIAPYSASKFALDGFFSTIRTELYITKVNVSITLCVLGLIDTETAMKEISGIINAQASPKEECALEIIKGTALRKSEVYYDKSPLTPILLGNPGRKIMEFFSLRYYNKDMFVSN
Series [7] concerns the target 11-beta-hydroxysteroid dehydrogenase 1 (Rattus norvegicus, UniProt P16232). Briefly: Inhibition of rat 11beta-HSD1.
Series [8] deals with Mus musculus. Briefly: Ex vivo inhibition of 11beta-HSD1 in C57Bl/6J mouse subcutaneous fat at 30 mg/kg, po after 16 hrs. The class given is functional. In outline: as §1
For series [9], the system named is Mus musculus. As to the kind of experiment: Ex vivo inhibition of 11beta-HSD1 in C57Bl/6J mouse liver at 30 mg/kg, po after 16 hrs. It is filed as functional. The method, boiled down:
as §1

The subject of series [10] is Mus musculus. As to the kind of experiment: Ex vivo inhibition of 11beta-HSD1 in C57Bl/6J mouse subcutaneous fat at 3 mg/kg, po after 16 hrs. It is filed as functional. In outline:
as §1

Series [11] has as its system Mus musculus. As to the kind of experiment: Ex vivo inhibition of 11beta-HSD1 in C57Bl/6J mouse liver at 3 mg/kg, po after 16 hrs. The class given is functional. The method, boiled down: as §1
The target of series [12] is T1, 11-beta-hydroxysteroid dehydrogenase type 2 (Homo sapiens, UniProt P80365).
T1 sequence (P80365 whole entry): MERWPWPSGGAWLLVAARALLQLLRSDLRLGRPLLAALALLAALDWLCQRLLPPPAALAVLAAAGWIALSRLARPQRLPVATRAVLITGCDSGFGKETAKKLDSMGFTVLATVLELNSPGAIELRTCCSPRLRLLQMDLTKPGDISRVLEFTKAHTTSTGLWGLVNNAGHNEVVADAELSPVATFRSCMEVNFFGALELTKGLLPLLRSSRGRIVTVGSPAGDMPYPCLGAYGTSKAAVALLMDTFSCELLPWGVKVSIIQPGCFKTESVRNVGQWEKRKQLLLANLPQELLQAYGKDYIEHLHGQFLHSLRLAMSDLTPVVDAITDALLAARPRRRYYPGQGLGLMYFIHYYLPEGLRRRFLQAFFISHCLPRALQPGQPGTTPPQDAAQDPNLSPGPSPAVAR
Briefly: Inhibition of human 11beta-HSD2.

Series [13] relates to Mus musculus. As to the kind of experiment: Ex vivo inhibition of 11beta-HSD1 in C57Bl/6J mouse subcutaneous fat at 30 mg/kg, os after 2 hrs. It is filed as functional. The conditions noted are these: sc. In outline: as §1
Series [14] relates to Mus musculus. Briefly: Ex vivo inhibition of 11beta-HSD1 in C57Bl/6J mouse liver at 30 mg/kg, os after 2 hrs. The class given is functional. The method, boiled down: as §1

Twelve molecules from ChEMBL document CHEMBL2380292, “Discovery of SAR184841, a potent and long-lasting inhibitor of 11β-hydroxysteroid dehydrogenase type 1, active in a physiopathological animal model of T2D” (Bioorg Med Chem Lett, 2013) can be followed below.

Some results are limits rather than exact numbers.

Sequence of 11-beta-hydroxysteroid dehydrogenase 1 (Rattus norvegicus, UniProt P16232) (P16232 whole entry): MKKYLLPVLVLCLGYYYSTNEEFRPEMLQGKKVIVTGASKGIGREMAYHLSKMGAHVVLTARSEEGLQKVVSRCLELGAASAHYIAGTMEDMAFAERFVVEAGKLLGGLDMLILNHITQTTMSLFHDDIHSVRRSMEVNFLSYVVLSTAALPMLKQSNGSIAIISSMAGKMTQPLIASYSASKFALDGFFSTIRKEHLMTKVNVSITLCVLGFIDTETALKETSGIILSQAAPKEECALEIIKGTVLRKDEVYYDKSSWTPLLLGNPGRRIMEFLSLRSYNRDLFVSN

Consider `COc1ccc(-c2cnc(N3CCN(C(=O)N[C@H]4C5CC6CC4C[C@](O)(C6)C5)c4ccccc43)nc2)cc1`, for which, in series [1], the Papp came to 24.8 ×10⁻⁶ cm/s. In addition, the inhibition in vivo (commonly the relative decrease from the control value, in per cent) at 10 mg/kg came out at 30% in the series on Mus musculus [2] and 40% in the series on Mus musculus [3]. For the same molecule, the IC50 (in general, the concentration that gives 50% inhibition) at Cytochrome P450 3A4 was more than 10000 nM; in series [6] it was 15 nM; in [7], 110 nM. For the same molecule, the Stability in the series with Liver microsomes [4] came to 33%; with Liver microsomes [5], 41%; in the series with Liver it was 21%.
`NC(=O)[C@]12CC3CC(C1)[C@@H](NC(=O)N1CCN(c4ccc(N5CCN(S(=O)(=O)C6CC6)CC5)cn4)c4ccccc41)C(C3)C2`: in series [1], the Papp stood at 0.4 ×10⁻⁶ cm/s. Also, the values for the inhibition in vivo at 30 mg/kg in the series with Mus musculus [8] and with Mus musculus [9] were 50% and 75%, respectively. Besides, the IC50 was more than 30000 nM on Cytochrome P450 3A4, 8 nM in series [6] and 9 nM in series [7]. Further, the Stability in the series with Liver microsomes [4] worked out at 31%; in the series on Liver microsomes [5], 1%; with Liver, 18%. Besides, the inhibition in vivo at 3 mg/kg in the series with Mus musculus [10] and with Mus musculus [11] was more than 50% throughout.
As to `CC(C)(C)N1CCN(c2ccc(N3CCN(C(=O)N[C@H]4C5CC6CC4C[C@](O)(C6)C5)c4ccccc43)nc2)CC1`, the Papp in series [1] turned out to be 3.4 ×10⁻⁶ cm/s. Further, the values for the inhibition in vivo at 30 mg/kg with Mus musculus [8] and in the series with Mus musculus [9] were 20% and 55%, respectively. Further, the Stability stood at 20% in the series on Liver microsomes [4], 14% in the series on Liver microsomes [5] and 6% in the series on Liver. Also, the figures for the IC50 in [6] and in series [7] were 8 nM and 18 nM, respectively.
Take `COc1ccc(-c2cnc(N3CCN(C(=O)N[C@H]4C5CC6CC4C[C@](OC(N)=O)(C6)C5)c4ccccc43)nc2)cc1`: the IC50 is more than 10000 nM at Cytochrome P450 3A4, 5 nM in series [6] and 100 nM in [7]. The figures for the Stability in the series on Liver microsomes [4], with Liver microsomes [5] and with Liver were 70%, 89% and 96%, respectively.
For the molecule `CS(=O)(=O)N1CCN(c2ccc(N3CCN(C(=O)N[C@H]4C5CC6CC4C[C@](C(N)=O)(C6)C5)c4ccccc43)cc2)CC1`, the Papp in [1] is 3 ×10⁻⁶ cm/s. In addition, the inhibition in vivo at 30 mg/kg with Mus musculus [8] was determined as 30%; with Mus musculus [9], 55%. The figures for the IC50 (on Cytochrome P450 3A4; in series [6]; in series [7]) were more than 10000 nM, 5 nM and 24 nM, respectively. The figures for the Stability with Liver microsomes [4], in the series on Liver microsomes [5] and in the series on Liver were 26%, 3% and 22%, respectively.
Take `CS(=O)(=O)N1CCN(c2ccc(N3CCN(C(=O)N[C@H]4C5CC6CC4C[C@](O)(C6)C5)c4ccccc43)cc2)CC1`: the Papp in series [1] turned out to be 19.4 ×10⁻⁶ cm/s. For the same molecule, the inhibition in vivo at 30 mg/kg in the series on Mus musculus [8] turned out to be 55%; with Mus musculus [9] it was 80%. The IC50 on Cytochrome P450 3A4 was more than 10000 nM; in series [6], 1 nM; in [7], 114 nM. In addition, the Stability with Liver microsomes [4] turned out to be 17%; in the series with Liver microsomes [5] it was 2%; in the series on Liver, 9%.
As to `CS(=O)(=O)N1CCN(c2cnc(N3CCN(C(=O)N[C@H]4C5CC6CC4C[C@](O)(C6)C5)c4ccccc43)nc2)CC1`, the Papp in series [1] was determined as 0.7 ×10⁻⁶ cm/s. Besides, the values for the inhibition in vivo at 30 mg/kg in the series with Mus musculus [8] and in the series on Mus musculus [9] were 0% and 30%, respectively. For the same molecule, the IC50 against Cytochrome P450 3A4 is more than 10000 nM; in [6], 1 nM; in series [7], 28 nM. Also, the Stability with Liver microsomes [4] is 24%; with Liver microsomes [5] it was 9%; in the series with Liver, 18%.
For the molecule `CS(=O)(=O)N1CCN(c2ccc(N3CCN(C(=O)N[C@H]4C5CC6CC4C[C@](O)(C6)C5)c4ccccc43)nc2)CC1`, in series [1], the Papp was 7.9 ×10⁻⁶ cm/s. Moreover, the values for the inhibition in vivo at 30 mg/kg in the series with Mus musculus [8] and in the series with Mus musculus [9] were 20% and 47%, respectively. The IC50 against Cytochrome P450 3A4 was more than 30000 nM; in series [6], 2 nM; in series [7], 16 nM. Moreover, the Stability is 12% with Liver microsomes [4], 12% with Liver microsomes [5] and 18% in the series with Liver.
With `COc1ccc(-c2cnc(N3CCN(C(=O)N4CCC(c5cn[nH]c5)C4)c4ccccc43)nc2)cc1` (centres undefined), the IC50 against Cytochrome P450 3A4 is less than 300 nM; in [12] it was more than 10000 nM; in series [7] it was 600 nM. In addition, the inhibition in vivo at 30 mg/kg in the series with Mus musculus [13] came to 70%; in the series with Mus musculus [14], 90%.
Turning to `COc1ccc(-c2cnc(N3CCN(C(=O)N[C@H]4C5CC6CC4C[C@](C(N)=O)(C6)C5)c4ccccc43)nc2)cc1`, in series [1], the Papp was 18.2 ×10⁻⁶ cm/s. Also, the IC50 was more than 10000 nM against Cytochrome P450 3A4, 36 nM in series [6] and 70 nM in series [7]. Further, the Stability in the series with Liver microsomes [4] is 32%; in the series on Liver microsomes [5], 49%; in the series with Liver, 27%.
Turning to `O=C(N[C@H]1C2CC3CC1C[C@](O)(C3)C2)N1CCN(c2ccc(N3CCN(S(=O)(=O)C4CC4)CC3)cn2)c2ccccc21`, the Papp in series [1] was 9.8 ×10⁻⁶ cm/s. For the same molecule, the figures for the inhibition in vivo at 30 mg/kg with Mus musculus [8] and in the series on Mus musculus [9] were 40% and 65%, respectively. Besides, the IC50 at Cytochrome P450 3A4 was more than 10000 nM; in series [6] it was 21 nM; in series [7], 21 nM. Also, the Stability in the series with Liver microsomes [4] was 23%; with Liver microsomes [5], 9%; with Liver, 22%.
In the case of `CC(=O)N1CCN(c2ccc(N3CCN(C(=O)N[C@H]4C5CC6CC4C[C@](O)(C6)C5)c4ccccc43)nc2)CC1`, in series [1], the Papp came out at 1 ×10⁻⁶ cm/s. In addition, the inhibition in vivo at 30 mg/kg in the series on Mus musculus [8] and in the series with Mus musculus [9] was 0% in each case. Besides, the IC50 on Cytochrome P450 3A4 was more than 30000 nM; in series [7], 65 nM. The Stability in the series with Liver microsomes [4] was 18%; in the series with Liver microsomes [5], 5%; in the series with Liver, 14%.
